Tested on: U2OS
Experiment: Multiplex assay against U2OS
Assay type: toxicity, cell-based
Settings: human
How it was run: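 Imaging took place on a CQ1 microscope at 37°C and 5% CO2 once compound had been added to live cells stained at seeding with Hoechst33342, BioTracker Green Microtubule Cytoskeleton Dye, MitoTracker Red and Annexin V Alexa Fluor 680. CellPathfinder machine-learning gating classed cells as Hoechst high-intensity objects or normal cells, classed normal cells as having healthy, pyknosed or fragmented nuclei, and classed pyknosed cells as mitotic or apoptotic. Tubulin, mitochondrial-mass and membrane-permeability phenotypes are per cents of the healthy-nucleus cells.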

[1] = 12 h, 1 µM, compound concentration 1 uM, replicate 1
[2] = 12 h, 1 µM, compound concentration 1 uM, replicate 2
[3] = 12 h, 10 µM, compound concentration 10 uM, replicate 1
[4] = 12 h, 10 µM, compound concentration 10 uM, replicate 2
[5] = 24 h, 1 µM, compound concentration 1 uM, replicate 1
[6] = 24 h, 1 µM, compound concentration 1 uM, replicate 2
[7] = 24 h, 10 µM, compound concentration 10 uM, replicate 1
[8] = 24 h, 10 µM, compound concentration 10 uM, replicate 2
[9] = 48 h, 1 µM, compound concentration 1 uM, replicate 1
[10] = 48 h, 1 µM, compound concentration 1 uM, replicate 2
[11] = 48 h, 10 µM, compound concentration 10 uM, replicate 1
[12] = 48 h, 10 µM, compound concentration 10 uM, replicate 2

CCCN1CCC[C@@H]2Cc3n[nH]cc3C[C@H]21.Cl [QUINPIROLE HYDROCHLORIDE] was tested, and the “Population Apoptotic (%)” value [1] was 71%, the “Population Fragmented Nuclei (%)” value [1] was 31% and the “Population Healthy Nuclei (%)” value [1] was 60%. The “Population Hoechst High Intensity Objects (%)” value [1] was 2%, the “Population Membrane Permeable-Phenotype (%)” value [1] was 7% and the “Population Mitochondria Different-Phenotype (%)” value [1] was 1%. For the same molecule, the “Population Mitotic Cells (%)” value [1] was 28%, the “Population Normal (%)” value [1] was 97% and the “Population Pyknosed Nuclei (%)” value [1] was 8%. For the same molecule, the “Population Tubulin-Different-Phenotype (%)” value [1] was 3%, the “Total Cell Count” value [1] was 265 and the “Population Apoptotic (%)” value [2] was 61%. For the same molecule, the “Population Fragmented Nuclei (%)” value [2] was 21%, the “Population Healthy Nuclei (%)” value [2] was 67% and the “Population Hoechst High Intensity Objects (%)” value [2] was 0%. For the same molecule, the “Population Membrane Permeable-Phenotype (%)” value [2] was 2%, the “Population Mitotic Cells (%)” value [2] was 38% and the “Population Normal (%)” value [2] was 100%. The “Population Pyknosed Nuclei (%)” value [2] was 11%, the “Population Tubulin-Different-Phenotype (%)” value [2] was 2% and the “Total Cell Count” value [2] was 118. For the same molecule, the “Population Apoptotic (%)” value [3] was 58%, the “Population Fragmented Nuclei (%)” value [3] was 19% and the “Population Healthy Nuclei (%)” value [3] was 72%. For the same molecule, the “Population Hoechst High Intensity Objects (%)” value [3] was 1%, the “Population Membrane Permeable-Phenotype (%)” value [3] was 2% and the “Population Mitochondria Different-Phenotype (%)” value [3] was 0%. The “Population Mitotic Cells (%)” value [3] was 41%, the “Population Normal (%)” value [3] was 98% and the “Population Pyknosed Nuclei (%)” value [3] was 7%. For the same molecule, the “Population Tubulin-Different-Phenotype (%)” value [3] was 1%, the “Total Cell Count” value [3] was 228 and the “Population Apoptotic (%)” value [4] was 100%. For the same molecule, the “Population Fragmented Nuclei (%)” value [4] was 9%, the “Population Healthy Nuclei (%)” value [4] was 85% and the “Population Hoechst High Intensity Objects (%)” value [4] was 2%. For the same molecule, the “Population Membrane Permeable-Phenotype (%)” value [4] was 6%, the “Population Mitochondria Different-Phenotype (%)” value [4] was 5% and the “Population Mitotic Cells (%)” value [4] was 0%. The “Population Normal (%)” value [4] was 97%, the “Population Pyknosed Nuclei (%)” value [4] was 4% and the “Population Tubulin-Different-Phenotype (%)” value [4] was 2%. For the same molecule, the “Total Cell Count” value [4] was 126, the “Population Apoptotic (%)” value [5] was 68% and the “Population Fragmented Nuclei (%)” value [5] was 27%. The “Population Healthy Nuclei (%)” value [5] was 64%, the “Population Hoechst High Intensity Objects (%)” value [5] was 1% and the “Population Membrane Permeable-Phenotype (%)” value [5] was 4%. For the same molecule, the “Population Mitochondria Different-Phenotype (%)” value [5] was 3%, the “Population Mitotic Cells (%)” value [5] was 31% and the “Population Normal (%)” value [5] was 98%. For the same molecule, the “Population Pyknosed Nuclei (%)” value [5] was 7%, the “Population Tubulin-Different-Phenotype (%)” value [5] was 3% and the “Total Cell Count” value [5] was 299. For the same molecule, the “Population Apoptotic (%)” value [6] was 77%, the “Population Fragmented Nuclei (%)” value [6] was 18% and the “Population Healthy Nuclei (%)” value [6] was 68%. For the same molecule, the “Population Hoechst High Intensity Objects (%)” value [6] was 0%, the “Population Mitochondria Different-Phenotype (%)” value [6] was 4% and the “Population Mitotic Cells (%)” value [6] was 22%. For the same molecule, the “Population Normal (%)” value [6] was 100%, the “Population Pyknosed Nuclei (%)” value [6] was 13% and the “Population Tubulin-Different-Phenotype (%)” value [6] was 4%. The “Total Cell Count” value [6] was 138, the “Population Apoptotic (%)” value [7] was 88% and the “Population Fragmented Nuclei (%)” value [7] was 13%. For the same molecule, the “Population Healthy Nuclei (%)” value [7] was 80%, the “Population Hoechst High Intensity Objects (%)” value [7] was 2% and the “Population Membrane Permeable-Phenotype (%)” value [7] was 2%. The “Population Mitochondria Different-Phenotype (%)” value [7] was 0%, the “Population Mitotic Cells (%)” value [7] was 11% and the “Population Normal (%)” value [7] was 97%. The “Population Pyknosed Nuclei (%)” value [7] was 6%, the “Population Tubulin-Different-Phenotype (%)” value [7] was 1% and the “Total Cell Count” value [7] was 281. The “Population Apoptotic (%)” value [8] was 92%, the “Population Fragmented Nuclei (%)” value [8] was 9% and the “Population Healthy Nuclei (%)” value [8] was 82%. For the same molecule, the “Population Hoechst High Intensity Objects (%)” value [8] was 0%, the “Population Membrane Permeable-Phenotype (%)” value [8] was 0% and the “Population Mitochondria Different-Phenotype (%)” value [8] was 1%. For the same molecule, the “Population Mitotic Cells (%)” value [8] was 7%, the “Population Normal (%)” value [8] was 99% and the “Population Pyknosed Nuclei (%)” value [8] was 8%. The “Population Tubulin-Different-Phenotype (%)” value [8] was 0%, the “Total Cell Count” value [8] was 163 and the “Population Apoptotic (%)” value [9] was 75%. For the same molecule, the “Population Fragmented Nuclei (%)” value [9] was 19%, the “Population Healthy Nuclei (%)” value [9] was 74% and the “Population Hoechst High Intensity Objects (%)” value [9] was 1%. For the same molecule, the “Population Membrane Permeable-Phenotype (%)” value [9] was 4%, the “Population Mitochondria Different-Phenotype (%)” value [9] was 1% and the “Population Mitotic Cells (%)” value [9] was 25%. For the same molecule, the “Population Normal (%)” value [9] was 98%, the “Population Pyknosed Nuclei (%)” value [9] was 6% and the “Population Tubulin-Different-Phenotype (%)” value [9] was 2%. For the same molecule, the “Total Cell Count” value [9] was 425, the “Population Apoptotic (%)” value [10] was 78% and the “Population Fragmented Nuclei (%)” value [10] was 17%. For the same molecule, the “Population Healthy Nuclei (%)” value [10] was 69%, the “Population Hoechst High Intensity Objects (%)” value [10] was 3% and the “Population Mitochondria Different-Phenotype (%)” value [10] was 5%. For the same molecule, the “Population Mitotic Cells (%)” value [10] was 21%, the “Population Normal (%)” value [10] was 96% and the “Population Pyknosed Nuclei (%)” value [10] was 13%. For the same molecule, the “Total Cell Count” value [10] was 180, the “Population Apoptotic (%)” value [11] was 86% and the “Population Fragmented Nuclei (%)” value [11] was 11%. The “Population Healthy Nuclei (%)” value [11] was 78%, the “Population Hoechst High Intensity Objects (%)” value [11] was 3% and the “Population Membrane Permeable-Phenotype (%)” value [11] was 4%. For the same molecule, the “Population Mitochondria Different-Phenotype (%)” value [11] was 1%, the “Population Mitotic Cells (%)” value [11] was 13% and the “Population Normal (%)” value [11] was 96%. The “Population Pyknosed Nuclei (%)” value [11] was 9%, the “Population Tubulin-Different-Phenotype (%)” value [11] was 3% and the “Total Cell Count” value [11] was 386. The “Population Apoptotic (%)” value [12] was 91%, the “Population Fragmented Nuclei (%)” value [12] was 12% and the “Population Hoechst High Intensity Objects (%)” value [12] was 1%. The “Population Membrane Permeable-Phenotype (%)” value [12] was 6%, the “Population Mitochondria Different-Phenotype (%)” value [12] was 4% and the “Population Mitotic Cells (%)” value [12] was 8%. The “Population Normal (%)” value [12] was 98%, the “Population Tubulin-Different-Phenotype (%)” value [12] was 2% and the “Total Cell Count” value [12] was 251.
